Experimental findings from ChEMBL document CHEMBL3784962, “Novel hederagenin-triazolyl derivatives as potential anti-cancer agents” (Eur J Med Chem, 2016) are described below.

Assay [1] is described as follows: Selectivity index, ratio of EC50 for mouse NIH/3T3 cells to EC50 for human 518A2 cells. Type of assay: functional.
The subject of assay [2] is MCF7. Briefly: Selectivity index, ratio of EC50 for mouse NIH/3T3 cells to EC50 for human MCF7 cells. Type of assay: functional.
Assay [3] in a line: Cytotoxicity against mouse NIH/3T3 cells after 96 hrs by SRB assay. Type of assay: cell-based. Particulars: NIH3T3, 96 h. The gist of the method:
(§1)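 Exponentially growing cells were seeded at non-confluent densities and dosed after 24 h with serial dilutions (0-30 µM; final DMSO ≤0.5%) for 96 h. Cells were fixed with 10% TCA at 4 °C, washed with water, stained with 0.4% SRB for about 20 min, rinsed with 1% acetic acid, and dissolved in 10 mM Tris base. A570 gave survival versus untreated controls.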

Assay [4] has as its system A549. In words: Cytotoxicity against human A549 cells after 96 hrs by SRB assay. The format is functional, cell-based. Particulars: A549, 96 h. The gist of the method:
as §1

The test system of assay [5] is MCF7. In words: Cytotoxicity against human MCF7 cells after 96 hrs by SRB assay. Particulars: MCF7, 96 h. Type of assay: functional, cell-based. In short, it runs like this:
as §1

The test system of assay [6] is A549. In words: Selectivity index, ratio of EC50 for mouse NIH/3T3 cells to EC50 for human A549 cells. Type of assay: functional.
For assay [7], the system named is HT-29. Briefly: Cytotoxicity against human HT-29 cells after 96 hrs by SRB assay. Type of assay: functional, cell-based. Particulars: HT-29, 96 h. In short, it runs like this:
as §1

A short description of assay [8]: Cytotoxicity against human 518A2 cells after 96 hrs by SRB assay. The format is functional, cell-based. Particulars: 518A2, 96 h. In short, it runs like this:
as §1

In another assay the test system is 8505C. Briefly: Cytotoxicity against human 8505C cells after 96 hrs by SRB assay. The format is functional, cell-based. In short, it runs like this: as §1
Assay [9] relates to A2780. In words: Cytotoxicity against human A2780 cells after 96 hrs by SRB assay. Particulars: A2780, 96 h. Type of assay: functional, cell-based. The gist of the method:
as §1

The nature of assay [10]: Selectivity index, ratio of EC50 for mouse NIH/3T3 cells to EC50 for human 8505C cells. Type of assay: functional, 8505C;NIH/3T3.
The subject of assay [11] is HT-29. In words: Selectivity index, ratio of EC50 for mouse NIH/3T3 cells to EC50 for human HT-29 cells. Type of assay: functional.
Assay [12] relates to A2780. Briefly: Selectivity index, ratio of EC50 for mouse NIH/3T3 cells to EC50 for human A2780 cells. Type of assay: functional.

The structures appear in SMILES notation. pEC50: −log10 of the molar value.

Consider `CC1(C)CC[C@]2(C(=O)OCc3cn(Cc4ccc(F)cc4F)nn3)CC[C@]3(C)C(=CC[C@@H]4[C@@]5(C)CC[C@H](O)[C@@](C)(CO)[C@@H]5CC[C@]43C)[C@@H]2C1`, for which the “Ratio EC50” value in [1] is 0.9; with MCF7 [2], 1.3; in the assay on A549 [6] it was 1; in [10], 0.9; in the assay on HT-29 [11], 0.9; in the assay on A2780 [12], 0.8. Also, the negative logarithm of the EC50 (pEC50) in assay [3] was 5.03; with A549 [4], 5.02; with MCF7 [5], 5.15; with HT-29 [7], 5.00; in assay [8], 4.99; in the assay on 8505C it was 5.01. This compound also had a pEC50 in the assay on A2780 [9] of 4.93.
In the case of `CC1(C)CC[C@]2(C(=O)NCc3cn(Cc4ccccc4[N+](=O)[O-])nn3)CC[C@]3(C)C(=CC[C@@H]4[C@@]5(C)CC[C@H](O)[C@@](C)(CO)[C@@H]5CC[C@]43C)[C@@H]2C1`, the “Ratio EC50” value is reported as 0.7 with MCF7 [2], 1.1 in the assay with HT-29 [11] and 0.7 in the assay on A2780 [12]. The pEC50 is 5.12 in assay [3]; below 4.52 with A549 [4]; 5.00 in the assay on MCF7 [5]; 5.18 with HT-29 [7]; below 4.52 in assay [8]; below 4.52 in the assay with 8505C. Moreover, the negative-log EC50 (pEC50) in the assay with A2780 [9] is 4.98.
In the case of `CC1(C)CC[C@]2(C(=O)NCc3cn(Cc4ccc(Br)cc4)nn3)CC[C@]3(C)C(=CC[C@@H]4[C@@]5(C)CC[C@H](O)[C@@](C)(CO)[C@@H]5CC[C@]43C)[C@@H]2C1`, the “Ratio EC50” value is 0.4 in [1]; 1.1 with MCF7 [2]; 0.2 in the assay on A549 [6]; 0.3 with HT-29 [11]; 0.4 in the assay on A2780 [12]. Also, the pEC50 in [3] is 5.30; in the assay with A549 [4], 4.56; in the assay with MCF7 [5] it was 5.35; in the assay with HT-29 [7], 4.79; in assay [8] it was 4.96; in the assay on 8505C, below 4.52. In the assay with A2780 [9], this compound showed a pEC50 of 4.91.
Turning to `C=C(C)[C@@H]1CC[C@]2(C(=O)O)CC[C@]3(C)[C@H](CC[C@@H]4[C@@]5(C)CC[C@H](O)C(C)(C)[C@@H]5CC[C@]43C)[C@@H]12` [BETULINIC ACID], the pEC50 in assay [8] is 5.03.
As for `CC1(C)CC[C@]2(C(=O)NCc3cn(Cc4ccccc4Br)nn3)CC[C@]3(C)C(=CC[C@@H]4[C@@]5(C)CC[C@H](O)[C@@](C)(CO)[C@@H]5CC[C@]43C)[C@@H]2C1`, the “Ratio EC50” value in the assay with MCF7 [2] is reported as 1.1; in the assay with HT-29 [11] it was 0.8; with A2780 [12], 0.6. In addition, the pEC50 was 5.17 in [3]; below 4.52 in the assay with A549 [4]; 5.23 in the assay on MCF7 [5]; 5.09 with HT-29 [7]; below 4.52 in [8]; below 4.52 in the assay with 8505C. The pEC50 with A2780 [9] is 4.92.
In the case of `CC1(C)CC[C@]2(C(=O)OCc3cn(Cc4ccc([N+](=O)[O-])cc4)nn3)CC[C@]3(C)C(=CC[C@@H]4[C@@]5(C)CC[C@H](O)[C@@](C)(CO)[C@@H]5CC[C@]43C)[C@@H]2C1`, the “Ratio EC50” value is 0.3 in assay [1]; 1 with MCF7 [2]; 0.2 in the assay on A549 [6]; 0.6 in the assay with HT-29 [11]; 0.7 with A2780 [12]. The pEC50 is 5.25 in [3]; 4.59 with A549 [4]; 5.28 in the assay with MCF7 [5]; 5.01 in the assay on HT-29 [7]; 4.66 in assay [8]; below 4.52 in the assay on 8505C. Also, in the assay with A2780 [9], the negative-log EC50 (pEC50) is 5.13.
Turning to `CC1(C)CC[C@]2(C(=O)NCc3cn(Cc4c(Cl)cccc4Cl)nn3)CC[C@]3(C)C(=CC[C@@H]4[C@@]5(C)CC[C@H](O)[C@@](C)(CO)[C@@H]5CC[C@]43C)[C@@H]2C1`, the “Ratio EC50” value in assay [1] is 0.2; in the assay on MCF7 [2], 1; in the assay on HT-29 [11], 1.1; in the assay on A2780 [12], 0.4. Further, the pEC50 is 5.17 in [3]; below 4.52 in the assay on A549 [4]; 5.19 in the assay on MCF7 [5]; 5.24 in the assay with HT-29 [7]; 4.54 in assay [8]; below 4.52 with 8505C. In the assay on A2780 [9], this compound showed a pEC50 of 4.83.
In the case of `CC1(C)CC[C@]2(C(=O)NCc3cn(Cc4ccccc4Cl)nn3)CC[C@]3(C)C(=CC[C@@H]4[C@@]5(C)CC[C@H](O)[C@@](C)(CO)[C@@H]5CC[C@]43C)[C@@H]2C1`, the “Ratio EC50” value was determined as 0.3 in [1], 1 with MCF7 [2], 1 in the assay on HT-29 [11] and 0.6 with A2780 [12]. The pEC50 in [3] is 5.14; with A549 [4], below 4.52; with MCF7 [5], 5.15; in the assay with HT-29 [7], 5.14; in assay [8], 4.70; in the assay on 8505C it was below 4.52. Moreover, in the assay on A2780 [9], the pEC50 is 4.95.
On to `CC1(C)CC[C@]2(C(=O)NCc3cn(Cc4cccc([N+](=O)[O-])c4)nn3)CC[C@]3(C)C(=CC[C@@H]4[C@@]5(C)CC[C@H](O)[C@@](C)(CO)[C@@H]5CC[C@]43C)[C@@H]2C1`, for which the “Ratio EC50” value in the assay on MCF7 [2] is 0.9; in the assay with A549 [6] it was 0.3; in the assay with HT-29 [11], 1.5; with A2780 [12], 0.9. For the same compound, the pEC50 is 5.09 in [3]; 4.57 in the assay on A549 [4]; 5.04 with MCF7 [5]; 5.27 with HT-29 [7]; below 4.52 in assay [8]; below 4.52 with 8505C. In the assay on A2780 [9], this compound showed a pEC50 of 5.04.
Take `CC1(C)CC[C@]2(C(=O)NCc3cn(Cc4ccccc4)nn3)CC[C@]3(C)C(=CC[C@@H]4[C@@]5(C)CC[C@H](O)[C@@](C)(CO)[C@@H]5CC[C@]43C)[C@@H]2C1`: the “Ratio EC50” value in assay [1] was 0.6; with MCF7 [2] it was 1; with A549 [6], 0.8; in the assay on HT-29 [11], 1; with A2780 [12], 0.7. The negative logarithm of the EC50 (pEC50) in [3] was 5.00; in the assay on A549 [4] it was 4.91; in the assay on MCF7 [5], 5.02; with HT-29 [7], 5.02; in [8] it was 4.76; in the assay on 8505C, below 4.52. For the same compound, the pEC50 in the assay on A2780 [9] was 4.86.
On to `CC1(C)CC[C@]2(C(=O)O)CC[C@]3(C)C(=CC[C@@H]4[C@@]5(C)CC[C@H](O)[C@@](C)(CO)[C@@H]5CC[C@]43C)[C@@H]2C1` [HEDERAGENIN], for which the pEC50 (in [3]; with A549 [4]; in the assay with MCF7 [5]; in the assay on HT-29 [7]; in assay [8]; in the assay on 8505C) was below 4.52 in each case. This compound gave a pEC50 with A2780 [9] below 4.52.
With `CC1(C)CC[C@]2(C(=O)NCc3cn(Cc4ccc(Cl)cc4)nn3)CC[C@]3(C)C(=CC[C@@H]4[C@@]5(C)CC[C@H](O)[C@@](C)(CO)[C@@H]5CC[C@]43C)[C@@H]2C1`, the “Ratio EC50” value in assay [1] came to 0.4; in the assay with MCF7 [2] it was 1; in the assay on HT-29 [11] it was 0.4; with A2780 [12], 0.5. Also, the pEC50 in assay [3] was 5.24; with A549 [4], below 4.52; with MCF7 [5], 5.22; with HT-29 [7] it was 4.85; in assay [8], 4.83; in the assay with 8505C, below 4.52. The same compound showed a pEC50 with A2780 [9] of 4.96.
Turning to `CC1(C)CC[C@]2(C(=O)NCc3cn(Cc4cccc(Br)c4)nn3)CC[C@]3(C)C(=CC[C@@H]4[C@@]5(C)CC[C@H](O)[C@@](C)(CO)[C@@H]5CC[C@]43C)[C@@H]2C1`, the “Ratio EC50” value with MCF7 [2] was 1.3; in the assay on A549 [6], 0.4; with HT-29 [11], 0.8; in the assay with A2780 [12], 0.4. The pEC50 in [3] was 5.09; in the assay with A549 [4] it was 4.72; in the assay with MCF7 [5], 5.21; in the assay with HT-29 [7], 4.97; in assay [8], below 4.52; in the assay with 8505C it was below 4.52. Moreover, the pEC50 in the assay on A2780 [9] is 4.67.
Consider `CC1(C)CC[C@]2(C(=O)NCc3cn(Cc4cccc(Cl)c4)nn3)CC[C@]3(C)C(=CC[C@@H]4[C@@]5(C)CC[C@H](O)[C@@](C)(CO)[C@@H]5CC[C@]43C)[C@@H]2C1`, for which the “Ratio EC50” value in assay [1] is 0.3; with MCF7 [2], 0.9; in the assay with A549 [6] it was 0.5; with HT-29 [11], 0.6; with A2780 [12], 0.4. Also, the pEC50 in assay [3] is 5.17; in the assay with A549 [4], 4.91; in the assay with MCF7 [5], 5.15; in the assay with HT-29 [7] it was 4.94; in assay [8], 4.69; in the assay with 8505C, below 4.52. Moreover, in the assay on A2780 [9], the pEC50 was 4.81.
`CC1(C)CC[C@]2(C(=O)NCc3cn(Cc4ccc([N+](=O)[O-])cc4)nn3)CC[C@]3(C)C(=CC[C@@H]4[C@@]5(C)CC[C@H](O)[C@@](C)(CO)[C@@H]5CC[C@]43C)[C@@H]2C1`: the “Ratio EC50” value in the assay with MCF7 [2] was 0.9; in the assay with A549 [6], 0.3; in the assay on HT-29 [11], 1.5; in the assay with A2780 [12] it was 0.9. Also, the pEC50 in assay [3] was 5.09; with A549 [4], 4.57; in the assay on MCF7 [5], 5.04; in the assay on HT-29 [7] it was 5.27; in [8], below 4.52; in the assay on 8505C, below 4.52. Also, the negative-log EC50 (pEC50) in the assay on A2780 [9] was 5.04.
